# Measurements reported in ChEMBL document CHEMBL2086379, “Novel pyrimidopyrimidine derivatives for inhibition of cellular proliferation and motility induced by h-prune in breast cancer” (Eur J Med Chem, 2012).
# Activity calls are given as the source filed them. The calls are words filed in the database; no cut-off is given here.
# Assays:
# [1] = species: Homo sapiens; experiment: Inhibition of cell motility in human MDA-MB-231T cells expressing human-prune at 8 uM by 2D cell migration assay; type: functional, cell-based
# [2] = target: T1, Exopolyphosphatase PRUNE1 (Homo sapiens, UniProt Q86TP1); experiment: Inhibition of purified human prune assessed as reduction of cAMP-phosphodiesterase activity by SPA
# T1 sequence (Q86TP1 whole entry): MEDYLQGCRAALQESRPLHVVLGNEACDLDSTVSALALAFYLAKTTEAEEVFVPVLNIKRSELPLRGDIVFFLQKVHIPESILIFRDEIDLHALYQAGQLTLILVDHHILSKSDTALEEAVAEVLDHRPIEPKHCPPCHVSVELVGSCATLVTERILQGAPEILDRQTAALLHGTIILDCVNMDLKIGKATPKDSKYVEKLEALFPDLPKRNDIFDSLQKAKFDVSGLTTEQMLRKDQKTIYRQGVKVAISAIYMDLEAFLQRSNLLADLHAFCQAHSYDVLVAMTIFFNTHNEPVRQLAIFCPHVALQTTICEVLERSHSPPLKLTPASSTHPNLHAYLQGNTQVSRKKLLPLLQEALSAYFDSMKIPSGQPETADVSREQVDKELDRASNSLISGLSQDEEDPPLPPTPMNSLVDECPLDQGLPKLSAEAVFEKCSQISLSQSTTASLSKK
# [3] = target: T2, Exopolyphosphatase PRUNE1 (Homo sapiens) (UniProt Q86TP1); experiment: Inhibition of human prune expressed in human MDA-435-c100 cells at 1 uM assessed as reduction of cAMP-phosphodiesterase activity using whole cell protein extracts by SPA; type: cell-based
# T2 sequence (whole entry): T1 sequence (Q86TP1 whole entry)
# [4] = species: Homo sapiens; experiment: Inhibition of cell proliferation of human MDA-MB-231T cells expressing human-prune assessed as cell index levels at 50 uM measured 5 hrs post dose by xCelligence system based real time cell analysis method; type: functional
# Method in brief: (§1)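 Compound or DMSO added once when cell index reached 1.0–1.2 (50–60% confluence). CI read every 5 min for up to 54–56 h at 37 °C, 5% CO2, normalised to time of addition. Compounds at 50 µM (dose-response runs also 100 µM). Two independent experiments; Student's t test.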
# [5] = Inhibition of cell proliferation of human MDA-MB-231T cells expressing human-prune assessed as cell index levels at 50 uM measured 24 hrs post dose by xCelligence system based real time cell analysis method (reference value: 1.777 cell index); type: functional; method in brief: as §1
# [6] = target: T1, Exopolyphosphatase PRUNE1; experiment: Inhibition of human prune assessed as reduction of cAMP-phosphodiesterase activity
# [7] = species: Homo sapiens; experiment: Inhibition of cell proliferation of human MDA-MB-231T cells expressing human-prune assessed as cell index levels at 50 uM measured 9 to 54 hrs post dose by xCelligence system based real time cell analysis method; type: functional; method in brief: as §1
Structure (SMILES),inhibition [1],IC50 [2] [nM],inhibition [3],inhibition [4],Activity [5],IC50 [6] [nM],inhibition [7]
COc1ccc(CNc2nc(N(CCO)CCO)nc3c(NCc4ccc(OC)cc4)nc(N(CCO)CCO)nc23)cc1,Active,210,Active,inactive,1.185,,
OCCN(CCO)c1nc(N2CCCCC2)c2nc(N(CCO)CCO)nc(N3CCCCC3)c2n1 [DIPYRIDAMOLE],Active,,,inactive,1.472,780,Active
